Test results taken from ChEMBL document CHEMBL1129059, “Antitumor properties of some 2-[(dimethylamino)methyl]phenylgold(III) complexes” (J Med Chem, 1996).
Values joined by “and” are separate entries in the source; they are usually repeats but may differ in a detail not shown here. Identical values can stand only once.

Legend:
Mus musculus [1] = test: Compound was evaluated for antitumor activity (RTV) in HT1376 carcinoma Xenograft, at a dosage 6.25 mg/kg on day 14; assay type: functional, organism-based; parameters: dose 6.25 mg/kg
How it was run: (§1)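 HT1376 tumor fragments implanted subcutaneously in nude mice flanks; mice with established palpable tumors randomized into groups of 6 (controls 10). Compounds given intraperitoneally as suspensions in 0.5% carboxymethylcellulose in 0.9% saline, on days 0, 7, 14 and 21. Tumor dimensions on days 0, 7, 14, 21, 28. RTV = 100(mean tumor volume at assessment)/(mean start volume).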

Mus musculus [2] = test: Compound was evaluated for antitumor activity (RTV) in HT1376 carcinoma Xenograft, at a dosage 6.25 mg/kg on day 21; assay type: functional, organism-based; parameters: dose 6.25 mg/kg; how it was run: as §1
Mus musculus [3] = test: Compound was evaluated for antitumor activity (RTV) in HT1376 carcinoma Xenograft, at a dosage 6.25 mg/kg on day 28; assay type: functional, organism-based; parameters: dose 6.25 mg/kg; how it was run: as §1
Mus musculus [4] = test: Compound was evaluated for antitumor activity (T/C) in HT1376 carcinoma Xenograft, at a dosage 12.5 mg/kg on day 7; assay type: functional, organism-based; parameters: dose 12.5 mg/kg
How it was run: (§2)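 Subcutaneous HT1376 xenografts in nude mice, 6 per treated group and 10 controls. Intraperitoneal dosing as suspensions in 0.5% carboxymethylcellulose/0.9% saline on days 0, 7, 14, 21; tumors measured weekly to day 28. T/C = RTV of treated group / RTV of untreated control group; significance by t-test at the 5% level.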

Mus musculus [5] = test: Compound was evaluated for antitumor activity (T/C) in PNX/109/TC carcinoma Xenograft, at a dosage 10 mg/kg on day 14; assay type: functional, organism-based; parameters: dose 10 mg/kg
How it was run: (§3)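 PNX/109/TC (CH1) ovarian tumor fragments implanted subcutaneously in the flanks of nude mice. Once tumors were palpable, mice were randomized into 6 per treated group and 10 controls. Dosing was ip in arachis oil on days 0, 7, 14 and 21, at the MTD and two 2-fold dilutions, with tumor dimensions taken on days 0, 7, 14, 21 and 28. T/C is treated RTV over control RTV, with RTV relative to start volume.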

Mus musculus [6] = test: Compound was evaluated for antitumor activity (T/C) in PNX/109/TC carcinoma Xenograft, at a dosage 10 mg/kg on day 21; assay type: functional, organism-based; parameters: dose 10 mg/kg; how it was run: as §3
Mus musculus [7] = test: Compound was evaluated for antitumor activity (T/C) in PNX/109/TC carcinoma Xenograft, at a dosage 10 mg/kg on day 7; assay type: functional, organism-based; parameters: dose 10 mg/kg; how it was run: as §3
Mus musculus [8] = test: Compound was evaluated for antitumor activity (RTV) in HT1376 carcinoma Xenograft, at a dosage 25 mg/kg on day 14; assay type: functional, organism-based; parameters: dose 25 mg/kg; how it was run: as §1
Mus musculus [9] = test: Compound was evaluated for antitumor activity (RTV) in HT1376 carcinoma Xenograft, at a dosage 25 mg/kg on day 28; assay type: functional, organism-based; parameters: dose 25 mg/kg; how it was run: as §1
Mus musculus [10] = test: Compound was evaluated for antitumor activity (RTV) in HT1376 carcinoma Xenograft, at a dosage 25 mg/kg on day 7; assay type: functional, organism-based; parameters: dose 25 mg/kg; how it was run: as §1
Mus musculus [11] = test: Compound was evaluated for antitumor activity (T/C) in HT1376 carcinoma Xenograft, at a dosage 25 mg/kg on day 14; assay type: functional, organism-based; parameters: dose 25 mg/kg; how it was run: as §2
Mus musculus [12] = test: Compound was evaluated for antitumor activity (T/C) in HT1376 carcinoma Xenograft, at a dosage 25 mg/kg on day 21; assay type: functional, organism-based; parameters: dose 25 mg/kg; how it was run: as §2
Mus musculus [13] = test: Compound was evaluated for antitumor activity (T/C) in HT1376 carcinoma Xenograft, at a dosage 25 mg/kg on day 28; assay type: functional, organism-based; parameters: dose 25 mg/kg
How it was run: (§4)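 Nude mice carrying subcutaneous flank HT1376 fragments; treatment began once tumors were established and palpable, randomized into groups of 6 treated and 10 control mice. Dosing was ip as a suspension in 0.5% carboxymethylcellulose in 0.9% saline on days 0, 7, 14 and 21, at the MTD and two 2-fold dilutions. Tumors were measured on days 0-28. RTV = 100(mean volume at assessment)/(mean start volume); T/C = treated RTV/control RTV.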

Mus musculus [14] = test: Compound was evaluated for antitumor activity (T/C) in HT1376 carcinoma Xenograft, at a dosage 6.25 mg/kg on day 21; assay type: functional, organism-based; parameters: dose 6.25 mg/kg; how it was run: as §4
Mus musculus [15] = test: Compound was evaluated for antitumor activity (T/C) in HT1376 carcinoma Xenograft, at a dosage 6.25 mg/kg on day 28; assay type: functional, organism-based; parameters: dose 6.25 mg/kg; how it was run: as §4
Mus musculus [16] = test: Compound was evaluated for antitumor activity (T/C) in HT1376 carcinoma Xenograft, at a dosage 6.25 mg/kg on day 7; assay type: functional, organism-based; parameters: dose 6.25 mg/kg; how it was run: as §4
Mus musculus [17] = test: Compound was evaluated for antitumor activity (T/C) in HT1376 carcinoma Xenograft, at a dosage 12.5 mg/kg on day 28; assay type: functional, organism-based; parameters: dose 12.5 mg/kg; how it was run: as §2
Mus musculus [18] = test: Compound was evaluated for antitumor activity (T/C) in PNX/109/TC carcinoma Xenograft, at a dosage 20 mg/kg on day 21; assay type: functional, organism-based; parameters: dose 20 mg/kg; how it was run: as §3
Mus musculus [19] = test: Compound was evaluated for antitumor activity (T/C) in PNX/109/TC carcinoma Xenograft, at a dosage 20 mg/kg on day 7; assay type: functional, organism-based; parameters: dose 20 mg/kg; how it was run: as §3
Mus musculus [20] = test: Compound was evaluated for antitumor activity (T/C) in PNX/109/TC carcinoma Xenograft, at a dosage 5 mg/kg on day 7; assay type: functional, organism-based; parameters: dose 5 mg/kg; how it was run: as §3
Mus musculus [21] = test: Compound was evaluated for antitumor activity (RTV) in HT1376 carcinoma Xenograft, at a dosage 12.5 mg/kg on day 14; assay type: functional, organism-based; parameters: dose 12.5 mg/kg; how it was run: as §1
Mus musculus [22] = test: Compound was evaluated for antitumor activity (RTV) in HT1376 carcinoma Xenograft, at a dosage 12.5 mg/kg on day 21; assay type: functional, organism-based; parameters: dose 12.5 mg/kg; how it was run: as §1
Mus musculus [23] = test: Compound was evaluated for antitumor activity (RTV) in HT1376 carcinoma Xenograft, at a dosage 12.5 mg/kg on day 7; assay type: functional, organism-based; parameters: dose 12.5 mg/kg; how it was run: as §1
Mus musculus [24] = test: Compound was evaluated for antitumor activity (RTV) in PNX/109/TC carcinoma Xenograft, at a dosage 10 mg/kg on day 21; assay type: functional, organism-based; parameters: dose 10 mg/kg
How it was run: (§5)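 PXN/109/TC (CH1) ovarian tumor fragments implanted subcutaneously in nude mice flanks; established palpable tumors, groups of 6 (controls 10). Dosed intraperitoneally as suspension in arachis oil on days 0, 7, 14, 21. Tumors measured days 0, 7, 14, 21, 28. RTV = 100(mean tumor volume at assessment)/(mean start volume).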

Mus musculus [25] = test: Compound was evaluated for antitumor activity (RTV) in PNX/109/TC carcinoma Xenograft, at a dosage 10 mg/kg on day 28; assay type: functional, organism-based; parameters: dose 10 mg/kg; how it was run: as §5
Mus musculus [26] = test: Compound was evaluated for antitumor activity (RTV) in PNX/109/TC carcinoma Xenograft, at a dosage 20 mg/kg on day 14; assay type: functional, organism-based; parameters: dose 20 mg/kg; how it was run: as §5
Mus musculus [27] = test: Compound was evaluated for antitumor activity (RTV) in PNX/109/TC carcinoma Xenograft, at a dosage 20 mg/kg on day 21; assay type: functional, organism-based; parameters: dose 20 mg/kg; how it was run: as §5
Mus musculus [28] = test: Compound was evaluated for antitumor activity (RTV) in PNX/109/TC carcinoma Xenograft, at a dosage 20 mg/kg on day 7; assay type: functional, organism-based; parameters: dose 20 mg/kg; how it was run: as §5
Mus musculus [29] = test: Compound was evaluated for antitumor activity (RTV) in PNX/109/TC carcinoma Xenograft, at a dosage 5 mg/kg on day 28; assay type: functional, organism-based; parameters: dose 5 mg/kg; how it was run: as §5
Mus musculus [30] = test: Compound was evaluated for antitumor activity (RTV) in PNX/109/TC carcinoma Xenograft, at a dosage 5 mg/kg fon day 7; assay type: functional, organism-based; parameters: dose 5 mg/kg; how it was run: as §5
[31] = Range is evaluated. (Highest IC50/Lowest IC50); assay type: functional
Mus musculus [32] = test: Compound was evaluated for antitumor activity (RTV) in HT1376 carcinoma Xenograft, at a dosage 6.25 mg/kg on day 7.; assay type: functional, organism-based; parameters: dose 6.25 mg/kg; how it was run: as §1
Mus musculus [33] = test: Compound was evaluated for antitumor activity (RTV) in PNX/109/TC carcinoma Xenograft, at a dosage 5 mg/kg on day 14; assay type: functional, organism-based; parameters: dose 5 mg/kg; how it was run: as §5

Acetato[2-(dimethylamino)methyl]phenyl-C,N]gold-(III)
RTV (Mus musculus [1]): 724
RTV (Mus musculus [2]): 953
RTV (Mus musculus [3]): 1670
T/C (Mus musculus [4]): 0.77
T/C (Mus musculus [5]): 0.9
T/C (Mus musculus [6]): 1.03
T/C (Mus musculus [7]): 0.76
RTV (Mus musculus [8]): 454
RTV (Mus musculus [9]): 870
RTV (Mus musculus [10]): 258
T/C (Mus musculus [11]): 0.9
T/C (Mus musculus [12]): 0.76
T/C (Mus musculus [13]): 0.6
T/C (Mus musculus [14]): 1.07
T/C (Mus musculus [15]): 1.16
T/C (Mus musculus [16]): 1.37
T/C (Mus musculus [17]): 0.75
T/C (Mus musculus [18]): 0.51
T/C (Mus musculus [19]): 0.74
T/C (Mus musculus [20]): 0.69
RTV (Mus musculus [21]): 498
RTV (Mus musculus [22]): 682
RTV (Mus musculus [23]): 212
RTV (Mus musculus [24]): 515
RTV (Mus musculus [25]): 833
RTV (Mus musculus [26]): 200
RTV (Mus musculus [27]): 258
RTV (Mus musculus [28]): 173
RTV (Mus musculus [29]): 673
RTV (Mus musculus [30]): 160
Range [31]: 21.6 and 31
RTV (Mus musculus [32]): 379
RTV (Mus musculus [33]): 282
